Screening results as filed in PubChem.
ATG4B inhibitor = ATG4B (human) cysteine protease inhibition; ATG4B cleavage of LC3-PLA2, NBD-HPC fluorescence, 1 h; inhibition, % at 8.33 µM; 340,000 tested, 0.51% active; AID 504462; in the data active means inhibition above about 40%
SMARCA2 activ = activators of SMARCA2 function; MG213 cells, MMTV-luciferase reporter, dexamethasone, overnight; activation, % at 9.1 µM; 370,000 tested, 1% active; AID 652017; in the data active means activation above about 7.8%;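 further: 0% = vehicle wells and 100% = reference activator wells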
MC4R ag barr = activates human MC4R beta-arrestin recruitment. P32245. U2OS MC4R beta-arrestin complementation, luminescence; percent of melanotan II response, DMSO zero. activation, % at 8.9 µM. 360,000 tested, 0.98% active. AID 540308;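 active means activation above a per-plate cutoff, the mean activation of sample wells on that plate plus 3 SD, cut at about 8% in these data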
Target sequence (P32245 whole entry, looked up): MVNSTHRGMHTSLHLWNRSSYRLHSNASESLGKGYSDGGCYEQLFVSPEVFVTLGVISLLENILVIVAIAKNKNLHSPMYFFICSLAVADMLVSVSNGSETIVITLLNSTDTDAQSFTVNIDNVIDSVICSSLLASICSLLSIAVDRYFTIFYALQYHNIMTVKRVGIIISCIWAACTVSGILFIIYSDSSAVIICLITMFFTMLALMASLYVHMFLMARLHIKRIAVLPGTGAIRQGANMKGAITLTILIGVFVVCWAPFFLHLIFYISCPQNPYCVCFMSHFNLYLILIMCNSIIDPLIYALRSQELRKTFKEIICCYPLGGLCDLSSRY
MC4R antag cAMP = blocks human MC4R cAMP signaling. inhibition, % at 6.5 µM. P32245. 360,000 tested, 0.48% active. MC4R-expressing cells, MTII-stimulated cAMP, LANCE TR-FRET. AID 540295;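 active means inhibition above its plate's cutoff, the mean of tested wells on that plate plus 3 SD, cut at about 29% in these data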;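 further: 0% = Melanotan II alone and 100% = Melanotan II plus saturating MCL0020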
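System: U2OS cells stably expressing human melanocortin 4 receptor (MC4R). Reagent: Melanotan II challenge after compound preincubation. Doses: 6.5 µM. Times: 30-min compound, 1-h challenge, 1-h detection, room temperature. Measured by: TR-FRET with Eu-cAMP and labeled anti-cAMP, 671 nm. Replicates: singlicate.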
MPTP inh = blocks calcium-induced mitochondrial swelling. inhibition, % at 10 µM. isolated mouse mitochondria, Ca2+ swelling absorbance, 30 min. 360,000 tested, 1.4% active. AID 602449;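 active means inhibition of 50% or more, scaled per plate between neutral and stimulator controls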;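 further: 0% = DMSO wells given calcium and 100% = 1 mM EGTA wells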
SMARCA2 act conf = SMARCA2 activation, confirmation screen | shares compounds with SMARCA2 activ | MG213 cells, MMTV-luciferase with dexamethasone, luminescence, overnight; MG213 cells expressing E1A, Rb sequestered; DMSO wells 0%, reference activator 100% | activation, % at 9.1 µM | 3,500 tested, 30% active | AID 652260;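 active means activation above its plate's cutoff, the mean activation of tested wells plus 3 SD, cut at about 7.9% in these data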
GAL4-VP16 Luc = GAL4-VP16 reporter activation counter-screen; shares compounds with SMARCA2 activ; HEK293 GAL4-VP16 pG5luc reporter, luciferase luminescence; scaled: DMSO wells 0%, SAHA wells 100%; activation, % at 9.1 µM; 3,500 tested, 41% active; AID 686939;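 active means activation above the solvent-only control well mean plus 3 SD, averaged across control plates, cut at about 5.2% in these data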
* hit, by the source's call; . = not tested or not shown. A selection: hits, their analogues and other compounds. The true share with any hit is near 4.1%.

SMILES	ATG4B inhibitor	SMARCA2 activ	MC4R ag barr	MC4R antag cAMP	MPTP inh	SMARCA2 act conf	GAL4-VP16 Luc
FC(F)(F)c1nc(-c2ccncc2)ncc1-c1nnnn1-c1ccccc1	-13	-2	-1	14	3	.	.
O=C(Nc1ccc2c(c1)Cc1ccccc1-2)NC1CCCCN(Cc2cccc(Cl)c2)C1=O (stereo unspecified)	.	-2	.	.	.	.	.
O=C(NNS(=O)(=O)c1ccc([N+](=O)[O-])cc1)c1ccncc1	-3	-2	0	-2	0	.	.
COc1ccc2oc(=Nc3ccccc3)c(-c3nc4ccccc4[nH]3)cc2c1	0	11*	1	-6	-1	2	9.8*
C/C(=N\NC(=O)c1ccccc1OCc1ccc(F)cc1)c1ccccn1	-3	17*	-4	11	0	-15	7.6*
COc1ccc2nc(C)cc(N/N=C/c3cccc(OC)c3O)c2c1	-23	27*	1	14	2	20*	2
COc1ccc(OCc2cccc(C(=O)Nc3ccc(CN4CCCCC4)cc3)c2)cc1	6	9.9*	2	1	30	9.4*	14*
O=C(NCCCNc1ccc([N+](=O)[O-])cc1)C(F)(F)F	0	-1	-3	2	3	.	.
N=c1oc2ccc(Br)cc2cc1C(=O)NCc1ccc(F)cc1	8	-3	-1	4	0	.	.
CCOC(=O)c1cc2c(nc1N)CCCC2	-5	-2	2	8	1	.	.
COc1ccccc1N1CCN(N=Cc2ccccc2Br)CC1	.	-5	.	.	.	.	.
CNc1cccc(-c2ccc(N3CCN(C)CC3)nc2)n1	.	9.1*	0	0	0	12*	7.7*
CN1OC[C@@H]2CN(CC3CCCCC3)[C@H](c3ccc(-c4ccc(C#N)cc4)cc3)C[C@@H]21	.	-4	.	.	.	.	.
COc1ccc(C(=O)N=c2sc3c(C)ccc(OC)c3n2C)cc1	-10	9.2*	-1	0	1	7	9.8*
Cc1cc(C)cc(NC(=O)CCN2CC(C)OC(C)C2)c1 (stereo unspecified)	2	8.4*	2	0	0	-3	2
O=c1c(-c2ccco2)nc2ccccc2n1C(CCc1ccccc1)c1nc2ccccc2[nH]1 (stereo unspecified)	.	11*	.	.	2	-2	2
CCCN1C(=O)C(=O)N(CC(=O)c2cc(C)n(C3CC3)c2C)C1=O	1	12*	1	8	2	11*	8.7*
COc1ccc(N(C(=O)c2ccco2)C(C(=O)NC2CCCCC2)c2cccs2)cc1OC (stereo unspecified)	-13	-4	-3	12	2	.	.
CCOC(=O)Nc1ccc2c(c1)C(=NNC(=S)NC)c1ccccc1-2	.	9.8*	-3	13	2	16*	8.4*
C#CCSc1nc(-c2cccs2)ccc1C#N	3	-1	2	-6	-2	.	.
Cc1n[nH]c(=S)n1/N=C/c1cccc(OCc2ccccc2)c1	8	8.6*	-1	1	2	-1	2
COc1nc(=O)n(C2C=CC(=O)O2)cc1F (stereo unspecified)	.	15*	-1	-9	0	23*	5.7*
COc1ccc(C(=O)COC(=O)c2cccs2)cc1	9	11*	-1	-10	-1	3	10*
CS(=O)(=O)Nc1cccc(-c2cc(NC=O)c3ncc(-c4ccc(F)c(Cl)c4)n3c2)c1	.	9.1*	-1	-7	1	6	2
O=C(NC(=S)Nc1ccc2oc(=O)ccc2c1)c1cccc(F)c1	-13	2	-3	4	0	.	.
SMILES	ATG4B inhibitor	SMARCA2 activ	MC4R ag barr	MC4R antag cAMP	MPTP inh	SMARCA2 act conf	GAL4-VP16 Luc
CC1CCCCN1S(=O)(=O)c1ccc(S(=O)(=O)N2CCCC2)cc1 (stereo unspecified)	-2	8.9*	0	5	0	-2	0
COc1cccc2oc3ccc(C#Cc4ccccn4)cc3c(=O)c12	-6	10*	0	-2	0	3	10*
Brc1ccc(Cn2c(-c3ccc(Br)o3)nc3ccccc32)o1	22	12*	-2	4	-4	8.1*	2
CCC(C)(C)C(=O)N1CCC(C(=O)NC2CCCc3ccccc32)CC1 (stereo unspecified)	.	3	.	.	.	.	.
COc1cccc(CN(C)C(=O)[C@@H](Cc2ccccc2)NC(=O)[C@H]2O[C@@H](n3ccc(=O)[nH]c3=O)[C@H](O)[C@@H]2O)c1	.	-1	.	.	.	.	.
COCCN1CCCc2nc(-c3ccc(Br)cc3)ccc21	.	11*	.	.	.	7	7.8*
O=C(Nc1ccc(Cl)cc1)C1C2CCC3C(CCC21)C3(Cl)Cl (stereo unspecified)	-4	1	8	4	5	.	.
N#CCS(=O)(=O)c1cccc[n+]1[O-]	.	8.8*	.	.	.	-4	1
COc1ccc(CCNC(=O)c2nn(C)cc2Cl)cc1	-2	3	-1	-4	-1	.	.
Nc1ccc(S(=O)(=O)Nc2cnc3c(Cl)cccc3n2)cc1	-3	9.1*	-1	1	0	31*	5
C=CC[C@]12C[C@@]3(O[C@H](c4ccc(C(F)(F)F)cc4)N=C3C[C@H](c3ccc(OC)cc3)[C@H]1C)N(Cc1ccncc1)C2=O	.	-2	.	.	.	.	.
Cc1nc(C)c(C(=O)NCc2ccc(Cl)cc2)o1	-4	.	1	4	14	.	.
Clc1ccc(-c2nnc(-c3ccc4ccccc4c3)o2)cc1	-7	7	1	6	2	.	.
COc1ccc(/C=N/Nc2cc(C)nc3ccc(Br)cc23)cc1	-1	9.4*	16*	7	21	4	1
Cc1cccc(-c2cccc3c4c([nH]c23)[C@@H]2C[C@H](N(C)C(=O)C3CCCCC3)[C@H]([C@H](C)O)CN2CC4)c1	.	4	.	.	.	.	.
COc1ccc(NC(=O)c2ccc(-n3cccn3)c([N+](=O)[O-])c2)cc1	-4	-5	-1	2	-3	.	.
C=CCn1c(SCC(=O)NCc2ccco2)nnc1-c1ccc2ccccc2n1	-9	8.3*	0	-4	0	-1	1
OCCCNc1c2ccccc2nc2ccccc12	7	19*	-2	-3	-1	145*	1
CCNc1nc(-c2sc(NC(=O)C(C)(C)C)nc2C)c(-n2cc(-c3ccccc3)nn2)s1	.	-5	.	.	0	.	.
Fc1ccc(NC(=S)Nc2cccnc2)cc1	1	0	-2	3	-2	.	.
COc1ccc(NC(=O)Nc2cc3oc4ccccc4c3cc2OC)cc1	-16	-3	0	6	7	.	.
C[C@H]1COc2cc(Br)ccc2S(=O)(=O)N1Cc1cn(Cc2ccc(C(F)(F)F)cc2)nn1	.	-4	.	.	.	.	.
C#CCNC(=O)C[C@H]1C[C@@]2(C(=O)OC)C(=C[C@H](C(C)C)O[C@@H]2C2CC2)N(CCC2=CCCCC2)C1=O	.	-3	.	.	.	.	.
